pEC50, pKi: −log10 of the molar value. Non-standard residues stand in square brackets, D forms with d. Residues, ends and D or L forms follow the SMILES beside them. Phe(4-Br) = N[C@@H](Cc1ccc(Br)cc1)C(=O)O; NMeCha = CN[C@@H](CC1CCCCC1)C(=O)O; hArg = N=C(N)NCCCC[C@H](N)C(=O)O; Nle = CCCC[C@H](N)C(=O)O; Aib = CC(C)(N)C(=O)O
Experiments:
Apelin receptor [1] = molecular target: T1, Apelin receptor (Homo sapiens, UniProt P35414); assay: Activation of recombinant human APJ receptor expressed in rat Chem-5 cells assessed as increase in Ca2+ mobilization by FLIPR Calcium 6-QF fluorescent dye based assay; format: cell-based
T1 sequence (P35414 whole entry): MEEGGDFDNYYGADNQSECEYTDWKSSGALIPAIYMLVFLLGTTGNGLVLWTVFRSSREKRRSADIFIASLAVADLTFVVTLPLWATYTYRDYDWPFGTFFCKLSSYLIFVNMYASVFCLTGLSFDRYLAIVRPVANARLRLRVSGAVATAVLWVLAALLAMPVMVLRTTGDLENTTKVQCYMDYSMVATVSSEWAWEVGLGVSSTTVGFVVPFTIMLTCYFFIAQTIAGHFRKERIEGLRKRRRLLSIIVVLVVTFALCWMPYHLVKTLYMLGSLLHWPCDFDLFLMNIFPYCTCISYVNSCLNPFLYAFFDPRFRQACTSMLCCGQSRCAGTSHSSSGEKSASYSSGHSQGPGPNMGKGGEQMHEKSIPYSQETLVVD
How it was run: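 Frozen Chem-5 cells stably expressing human APJ, thawed per supplier protocol, loaded 1 h with Calcium 6-QF dye in HBSS/20 mM HEPES/0.2% DMSO/2.5 mM probenecid, pH 7.6. Cells washed three times and rested 10 min, then read on FLIPR. Agonist response taken as maximum fluorescence change over baseline. pEC50 from four-parameter logistic fit; triplicates.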

Mus musculus [2] = assay: Hypotensive effect in anesthetized wild type mouse assessed as change in mean arterial blood pressure at 1.4 uM/Kg, iv administered via right jugular vein measured for 60 mins; format: functional; details: 1 h
How it was run: (§1)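 Anesthetized mice received peptide at 1.4 μM kg−1 body weight, or equal-volume saline, by injection into the right jugular vein (n = 3). HR, MABP, SBP and DBP were recorded from blood pressure traces and reported as mean ± S.E.M.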

Mus musculus [3] = assay: Hypotensive effect in anesthetized wild type mouse assessed as total time duration of hypotensive effect at 1.4 uM/Kg, iv administered via right jugular vein measured for 60 mins; format: functional; details: 1 h; how it was run: as §1
Neprilysin [4] = molecular target: T2, Neprilysin (Homo sapiens, UniProt P08473); assay: Proteolytic stability assessed as recombinant human NEP-mediated compound degradation by measuring half life incubated for 24 hrs by LC-MS analysis; format: ADME; details: 24 h
T2 sequence (P08473 whole entry): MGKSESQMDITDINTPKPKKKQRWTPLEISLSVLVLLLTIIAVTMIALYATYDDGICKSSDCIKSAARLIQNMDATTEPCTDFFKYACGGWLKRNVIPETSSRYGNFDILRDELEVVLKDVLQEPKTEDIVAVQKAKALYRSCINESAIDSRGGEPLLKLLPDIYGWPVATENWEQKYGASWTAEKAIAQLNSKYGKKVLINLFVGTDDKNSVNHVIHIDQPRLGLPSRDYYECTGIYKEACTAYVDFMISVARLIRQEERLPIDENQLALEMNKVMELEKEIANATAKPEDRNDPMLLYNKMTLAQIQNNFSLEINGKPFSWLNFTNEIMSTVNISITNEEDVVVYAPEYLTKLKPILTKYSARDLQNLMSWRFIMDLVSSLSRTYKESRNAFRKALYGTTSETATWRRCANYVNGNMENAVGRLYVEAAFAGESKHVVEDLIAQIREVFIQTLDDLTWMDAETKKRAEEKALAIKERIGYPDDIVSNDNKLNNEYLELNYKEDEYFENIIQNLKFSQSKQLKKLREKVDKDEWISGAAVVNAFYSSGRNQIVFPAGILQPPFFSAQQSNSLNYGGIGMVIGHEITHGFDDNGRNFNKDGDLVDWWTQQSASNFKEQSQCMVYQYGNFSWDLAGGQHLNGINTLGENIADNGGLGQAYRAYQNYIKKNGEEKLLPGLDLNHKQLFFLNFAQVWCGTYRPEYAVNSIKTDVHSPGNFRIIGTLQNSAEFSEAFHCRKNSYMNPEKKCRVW

[5] = Stability in human plasma assessed as half life at 1 mM measured for 24 hrs by LC-MS analysis; format: ADME, cell-free
How it was run: (§2)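 Plasma (20 μL, human or murine) prewarmed to 37 °C, then 5 μL of 1 mM peptide added and incubated at 37 °C. Samples quenched at 1, 3, 6 and 24 h with 6 M GuHCl/80% ACN and Dans-YVG internal standard, centrifuged, solid-phase extracted and analyzed by LC-MS. Peptide/standard peak-area ratio normalized to 0 h; triplicates.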

[6] = Protein binding in pooled human plasma at 100 uM incubated for 3 hrs by equilibrium dialysis method; format: ADME, cell-free; details: read-out: PPB (converted)
How it was run: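 Equilibrium dialysis. DMSO stock (1 mM) diluted to 100 μM final in 55% pooled human plasma stabilized with EDTA and MLN-4760, dialyzed against PBS pH 7.4 at 37 °C, 120 rpm, 3 h. Retentate diluted with PBS and dialysate with plasma, then quenched with 10% TFA/acetonitrile. Dans-YVG internal standard added, centrifuged, LC-MS.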

Apelin receptor [7] = molecular target: T3, Apelin receptor (Rattus norvegicus, UniProt Q9JHG3); assay: Displacement of [125I]-pyr-1-apelin-13 from EGFP tagged rat apelin receptor expressed in CHO cell membrane incubated for 3 hrs by gamma counter analysis; format: cell membranes
T3 sequence (Q9JHG3 whole entry): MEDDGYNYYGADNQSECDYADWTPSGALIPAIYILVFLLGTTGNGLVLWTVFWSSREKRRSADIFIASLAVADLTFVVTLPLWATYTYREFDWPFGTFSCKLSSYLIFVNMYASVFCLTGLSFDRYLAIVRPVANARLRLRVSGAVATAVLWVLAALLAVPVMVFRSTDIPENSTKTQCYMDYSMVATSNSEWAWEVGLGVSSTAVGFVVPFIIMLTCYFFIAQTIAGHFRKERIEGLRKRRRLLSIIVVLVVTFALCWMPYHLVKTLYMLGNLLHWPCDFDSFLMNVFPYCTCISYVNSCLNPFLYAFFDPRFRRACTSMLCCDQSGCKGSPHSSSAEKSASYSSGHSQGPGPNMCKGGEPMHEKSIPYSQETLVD
How it was run: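 Crude membranes (1 μg/assay) from CHO cells stably expressing wild-type rat APJ-EGFP, incubated 3 h at 20 °C with 0.2 nM [125I]-pyr-1-apelin-13 (Lys8 Bolton–Hunter monoiodinated) and competitor at various concentrations. Binding buffer: 50 mM HEPES, 5 mM MgCl2, 1% BSA, pH 7.5. Quenched with cold buffer, GF/C filtered and washed, gamma counted; triplicates.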

Neprilysin [8] = molecular target: T2, Neprilysin; assay: Proteolytic stability assessed as recombinant human NEP-mediated compound degradation incubated for 24 hrs by LC-MS analysis; format: ADME
How it was run: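 Recombinant human NEP diluted to 2 ng μL−1 in NEP-B buffer and preincubated 10 min at 37 °C. Peptide (1 mM aqueous solution) added and incubated at 37 °C. Aliquots taken at 0, 2, 10, 20 and 48 h, quenched and quantified by LC-MS; triplicate per time point.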

[9] = Stability in mouse plasma assessed as half life at 1 mM measured for 24 hrs by LC-MS analysis; format: ADME, cell-free; how it was run: as §2

SMILES | pEC50 (Apelin receptor [1]) | Activity (Mus musculus [2]) [mmHg] | Time (Mus musculus [3]) [min] | t1/2 (Neprilysin [4]) [min] | half-life at 1000 µM [5] [min] | fraction unbound at 3 h, 100 µM [6] | pKi (Apelin receptor [7]) | Stability (Neprilysin [8]) | half-life at 1000 µM [9] [min]
CCCC[C@H](NC(=O)[C@@H]1CCCN1C(=O)CNC(=O)[C@H](CCCCN)NC(=O)[C@H](Cc1c[nH]cn1)NC(=O)[C@H](CO)NC(=O)[C@H](CC(C)C)NC(=O)[C@H](CCCNC(=N)N)NC(=O)[C@@H]1CCCN1C(=O)[C@H](CCCNC(=N)N)NC(=O)[C@H](CCC(N)=O)NC(=O)[C@H](CCCNC(=N)N)NC(=O)[C@H](CCCNC(=N)N)NC(=O)[C@H](Cc1ccccc1)NC(=O)[C@@H](N)CCCCN)C(=O)NC(C)(C)C(=O)N[C@@H](Cc1ccc(Br)cc1)C(=O)O (H-KFRRQRPRLSHKGP[Nle][Aib][Phe(4-Br)]-OH) | 8.37 | 10.24 | 33 | 657 | 54 | 0.43 | – | – | –
CCCC[C@H](NC(=O)[C@@H]1CCCN1C(=O)CNC(=O)[C@H](CCCCN)NC(=O)[C@H](Cc1c[nH]cn1)NC(=O)[C@H](CO)NC(=O)[C@H](CC1CCCCC1)N(C)C(=O)[C@H](CCCNC(=N)N)NC(=O)[C@@H]1CCCN1C(=O)[C@H](CCCNC(=N)N)NC(=O)[C@H](CCC(N)=O)NC(=O)[C@H](CCCNC(=N)N)NC(=O)[C@H](CCCNC(=N)N)NC(=O)[C@H](Cc1ccccc1)NC(=O)[C@@H](N)CCCCN)C(=O)NC(C)(C)C(=O)N[C@@H](Cc1ccc(Br)cc1)C(=O)O (H-KFRRQRPR[NMeCha]SHKGP[Nle][Aib][Phe(4-Br)]-OH) | 7.79 | 28.83 | 60 | – | 174 | 0.32 | 8.70 | Stable | 26.4
CCCC[C@H](NC(=O)[C@@H]1CCCN1C(=O)CNC(=O)[C@H](CCCCN)NC(=O)[C@H](Cc1c[nH]cn1)NC(=O)[C@H](CO)NC(=O)[C@H](CC1CCCCC1)N(C)C(=O)[C@H](CCCCNC(=N)N)NC(=O)[C@@H]1CCCN1C(=O)[C@H](CCCNC(=N)N)NC(=O)[C@H](CCC(N)=O)NC(=O)[C@H](CCCNC(=N)N)NC(=O)[C@H](CCCNC(=N)N)NC(=O)[C@H](Cc1ccccc1)NC(=O)[C@@H](N)CCCCN)C(=O)NC(C)(C)C(=O)N[C@@H](Cc1ccc(Br)cc1)C(=O)O (H-KFRRQRP[hArg][NMeCha]SHKGP[Nle][Aib][Phe(4-Br)]-OH) | 7.14 | 47.57 | 60 | – | 205 | 0.31 | 9.19 | Stable | 21.6

Source: ChEMBL document CHEMBL5233202, “Metabolically stable apelin-analogues, incorporating cyclohexylalanine and homoarginine, as potent apelin receptor activators” (RSC Med Chem, 2021)
